Measurements from ChEMBL document CHEMBL2417474, “Synthesis, antiproliferative and anti-inflammatory activities of some novel 6-aryl-2-(p-(methanesulfonyl)phenyl)-4,5-dihydropyridazi-3(2H)-ones” (Eur J Med Chem, 2013).

Legend:
Type in all cases: functional
[1] = system: MDA-MB-468; test: Growth inhibition of human MDA-MB-468 cells assessed as cell growth at 10 uM after 48 hrs by sulforhodamine B assay; conditions: MDA-MB-468, 48 h, read-out: Activity
[2] = system: BT-549; test: Growth inhibition of human BT549 cells assessed as cell growth at 10 uM after 48 hrs by sulforhodamine B assay; conditions: BT-549, 48 h, read-out: Activity
[3] = system: MDA-MB-231; test: Growth inhibition of human MDA-MB-231 cells assessed as cell growth at 10 uM after 48 hrs by sulforhodamine B assay; conditions: MDA-MB-231, 48 h, read-out: Activity
[4] = system: MCF7; test: Growth inhibition of human MCF7 cells assessed as cell growth at 10 uM after 48 hrs by sulforhodamine B assay; conditions: MCF7, 48 h, read-out: Activity
[5] = system: OVCAR-8; test: Growth inhibition of human OVCAR8 cells assessed as cell growth at 10 uM after 48 hrs by sulforhodamine B assay; conditions: OVCAR-8, 48 h, read-out: Activity
[6] = system: OVCAR-3; test: Growth inhibition of human OVCAR3 cells assessed as cell growth at 10 uM after 48 hrs by sulforhodamine B assay; conditions: OVCAR-3, 48 h, read-out: Activity
[7] = system: SK-MEL-5; test: Growth inhibition of human SK-MEL-5 cells assessed as cell growth at 10 uM after 48 hrs by sulforhodamine B assay; conditions: SK-MEL-5, 48 h, read-out: Activity
[8] = system: SK-MEL-2; test: Growth inhibition of human SK-MEL-2 cells assessed as cell growth at 10 uM after 48 hrs by sulforhodamine B assay; conditions: SK-MEL-2, 48 h, read-out: Activity
[9] = system: SF-539; test: Growth inhibition of human SF539 cells assessed as cell growth at 10 uM after 48 hrs by sulforhodamine B assay; conditions: SF-539, 48 h, read-out: Activity
[10] = system: SW-620; test: Growth inhibition of human SW620 cells assessed as cell growth at 10 uM after 48 hrs by sulforhodamine B assay; conditions: SW-620, 48 h, read-out: Activity
Outline: (§1)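 Single-dose NCI screen. Tumor lines were cultured in medium with 5% fetal calf serum and 2 mM L-glutamine, preincubated 24 h, then given compound in DMSO. After 48 h continuous exposure, cell growth was estimated by sulforhodamine B protein assay.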

[11] = system: KM12; test: Growth inhibition of human KM12 cells assessed as cell growth at 10 uM after 48 hrs by sulforhodamine B assay; conditions: KM12, 48 h, read-out: Activity
[12] = system: HT-29; test: Growth inhibition of human HT-29 cells assessed as cell growth at 10 uM after 48 hrs by sulforhodamine B assay; conditions: HT-29, 48 h, read-out: Activity
[13] = system: HCT-116; test: Growth inhibition of human HCT116 cells assessed as cell growth at 10 uM after 48 hrs by sulforhodamine B assay; conditions: HCT-116, 48 h, read-out: Activity
[14] = system: NCI-H522; test: Growth inhibition of human NCI-H522 cells assessed as cell growth at 10 uM after 48 hrs by sulforhodamine B assay; conditions: NCI-H522, 48 h, read-out: Activity
[15] = system: A549; test: Growth inhibition of human A549/ATCC cells assessed as cell growth at 10 uM after 48 hrs by sulforhodamine B assay; conditions: A549, 48 h, read-out: Activity
[16] = system: SR; test: Growth inhibition of human SR cells assessed as cell growth at 10 uM after 48 hrs by sulforhodamine B assay; conditions: read-out: Activity; outline: as §1
[17] = system: K562; test: Growth inhibition of human K562 cells assessed as cell growth at 10 uM after 48 hrs by sulforhodamine B assay; conditions: K562, 48 h, read-out: Activity
[18] = system: CAKI-1; test: Growth inhibition of human CAKI-1 cells after 48 hrs by sulforhodamine B assay; conditions: CAKI-1, 48 h
Outline: (§2)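 NCI 60-cell-line panel grown in RPMI-type medium with 5% fetal calf serum and 2 mM L-glutamine. Cells preincubated 24 h, then exposed continuously for 48 h to compound in DMSO at 10^-4 to 10^-8 M (five 10-fold levels). Growth read by SRB protein stain. GI50 is the concentration giving a 50% reduction in net protein increase relative to control cells.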

[19] = system: 786-0; test: Growth inhibition of human 786-0 cells after 48 hrs by sulforhodamine B assay; conditions: 786-0, 48 h; outline: as §2
[20] = system: OVCAR-8; test: Growth inhibition of human OVCAR8 cells after 48 hrs by sulforhodamine B assay; conditions: OVCAR-8, 48 h
Outline: (§3)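 NCI 60-cell-line panel. Cells were grown in medium with 5% fetal calf serum and 2 mM L-glutamine, then preincubated 24 h in plates. Compounds were added from DMSO at five 10-fold concentrations from 100 to 0.01 µM and left on cells continuously for 48 h. Cell growth was read by sulforhodamine B protein stain. GI50 is the concentration that halves net protein increase relative to control cells.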

[21] = system: MDA-MB-435; test: Growth inhibition of human MDA-MB-435 cells after 48 hrs by sulforhodamine B assay; conditions: MDA-MB-435, 48 h; outline: as §3
[22] = system: U-251; test: Growth inhibition of human U251 cells after 48 hrs by sulforhodamine B assay; conditions: U-251, 48 h; for CC50: read-out: LC50 (the source's name)
Outline: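 NCI 60-line panel. Cells were grown in medium with 5% fetal calf serum and 2 mM L-glutamine and preincubated 24 h in plates. Compound in DMSO was added at 10^-4 to 10^-8 M (five 10-fold levels), with continuous exposure for 48 h. Growth was read by SRB protein staining. GI50 is the concentration giving 50% reduction in net protein increase versus control cells.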

[23] = system: SF-295; test: Growth inhibition of human SF295 cells after 48 hrs by sulforhodamine B assay; conditions: SF-295, 48 h; outline: as §3
[24] = system: SF-268; test: Growth inhibition of human SF268 cells after 48 hrs by sulforhodamine B assay; conditions: SF-268, 48 h; for CC50: read-out: LC50 (the source's name); outline: as §3
[25] = system: HT-29; test: Growth inhibition of human HT-29 cells after 48 hrs by sulforhodamine B assay; conditions: HT-29, 48 h; outline: as §2
[26] = Growth inhibition of human HCC2998 cells after 48 hrs by sulforhodamine B assay; conditions: HCC 2998, 48 h; for CC50: read-out: LC50 (the source's name); outline: as §2
[27] = system: NCI-H522; test: Growth inhibition of human NCI-H522 cells after 48 hrs by sulforhodamine B assay; conditions: NCI-H522, 48 h; outline: as §3
[28] = system: NCI-H226; test: Growth inhibition of human NCI-H226 cells after 48 hrs by sulforhodamine B assay; conditions: NCI-H226, 48 h; for CC50: read-out: LC50 (the source's name); outline: as §3
[29] = system: RPMI-8226; test: Growth inhibition of human RPMI8226 cells after 48 hrs by sulforhodamine B assay; conditions: RPMI-8226, 48 h; for CC50: read-out: LC50 (the source's name); outline: as §3

SMILES: Cc1cc(O)ccc1C1=NN(c2ccc(S(C)(=O)=O)cc2)C(=O)CC1
- growth at 10 µM [1]: 103%
- growth at 10 µM [2]: 58.2%
- growth at 10 µM [3]: 74.8%
- growth at 10 µM [4]: 82.8%
- growth at 10 µM [5]: 92.3%
- growth at 10 µM [6]: 65.1%
- growth at 10 µM [7]: 68.3%
- growth at 10 µM [8]: 68.7%
- growth at 10 µM [9]: 73.8%
- growth at 10 µM [10]: 46.6%
- growth at 10 µM [11]: 47.6%
- growth at 10 µM [12]: 38.9%
- growth at 10 µM [13]: 52.4%
- growth at 10 µM [14]: 2.39%
- growth at 10 µM [15]: 72.2%
- growth at 10 µM [16]: 12.3%
- growth at 10 µM [17]: 20.6%
- LC50 (lethal concentration, 50% cell kill) [18]: > 100 µM
- GI50 [19]: 92.5 µM
- LC50 [19]: > 100 µM
- TGI [19]: > 100 µM
- GI50 [20]: 12.3 µM
- LC50 [20]: > 100 µM
- TGI [20]: > 100 µM
- GI50 [21]: 1.28 µM
- LC50 (concentration killing 50% of starting cells) [21]: > 100 µM
- TGI [21]: 5.83 µM
- GI50 [22]: 4.3 µM
- TGI [22]: > 100 µM
- CC50 [22]: > 100 µM
- GI50 [23]: 2.87 µM
- LC50 (concentration killing 50% of cells present at start) [23]: > 100 µM
- TGI [23]: 12.4 µM
- GI50 [24]: 40 µM
- TGI [24]: > 100 µM
- CC50 [24]: > 100 µM
- GI50 [25]: 3.7 µM
- LC50 (50% lethal concentration) [25]: > 100 µM
- TGI [25]: 32.3 µM
- GI50 [26]: 46.7 µM
- TGI [26]: > 100 µM
- CC50 [26]: > 100 µM
- GI50 [27]: 2.53 µM
- LC50 (concentration killing 50% of starting cells) [27]: > 100 µM
- TGI [27]: 8.6 µM
- GI50 [28]: > 100 µM
- TGI [28]: > 100 µM
- CC50 [28]: > 100 µM
- GI50 [29]: 25.6 µM
- TGI [29]: > 100 µM
- CC50 [29]: > 100 µM

SMILES: CCc1ccc(C2=NN(c3ccc(S(C)(=O)=O)cc3)C(=O)CC2)cc1
- growth at 10 µM [1]: 50.7%
- growth at 10 µM [2]: 21.9%
- growth at 10 µM [3]: 55.5%
- growth at 10 µM [4]: 26%
- growth at 10 µM [5]: 39.1%
- growth at 10 µM [6]: -13.6%
- growth at 10 µM [7]: 10.7%
- growth at 10 µM [8]: 36.9%
- growth at 10 µM [9]: 15.1%
- growth at 10 µM [10]: 12.4%
- growth at 10 µM [11]: 17.3%
- growth at 10 µM [12]: 11.5%
- growth at 10 µM [13]: 15.7%
- growth at 10 µM [14]: -1.27%
- growth at 10 µM [15]: 35.6%
- growth at 10 µM [16]: 4.42%
- growth at 10 µM [17]: 10.4%
- GI50 [18]: 1 µM
- LC50 (lethal concentration, 50% cell kill) [18]: > 100 µM
- TGI [18]: 8.22 µM
- GI50 [19]: 5.13 µM
- LC50 [19]: > 100 µM
- TGI [19]: 80.3 µM
- GI50 [20]: 3.25 µM
- LC50 [20]: > 100 µM
- TGI [20]: > 100 µM
- GI50 [21]: 0.22 µM
- LC50 (concentration killing 50% of starting cells) [21]: > 100 µM
- TGI [21]: 0.74 µM
- GI50 [22]: 1.91 µM
- TGI [22]: > 100 µM
- CC50 [22]: > 100 µM
- GI50 [23]: 0.93 µM
- LC50 (concentration killing 50% of cells present at start) [23]: > 100 µM
- TGI [23]: 8.73 µM
- GI50 [24]: 6.99 µM
- TGI [24]: > 100 µM
- CC50 [24]: > 100 µM
- GI50 [25]: 0.41 µM
- LC50 (50% lethal concentration) [25]: > 100 µM
- TGI [25]: 12.1 µM
- GI50 [26]: 5.27 µM
- TGI [26]: 53.4 µM
- CC50 [26]: > 100 µM
- GI50 [27]: 0.33 µM
- LC50 (concentration killing 50% of starting cells) [27]: > 100 µM
- TGI [27]: 8.37 µM
- GI50 [28]: 0.2 µM
- TGI [28]: > 100 µM
- CC50 [28]: > 100 µM
- GI50 [29]: 0.42 µM
- TGI [29]: > 100 µM
- CC50 [29]: > 100 µM

SMILES: O=c1[nH]cc(F)c(=O)[nH]1 [FLUOROURACIL]
- GI50 [18]: 0.07 µM
- GI50 [19]: 0.72 µM
- GI50 [20]: 1.74 µM
- GI50 [21]: 0.07 µM
- GI50 [22]: 0.9 µM
- GI50 [23]: 0.22 µM
- GI50 [24]: 1.62 µM
- GI50 [25]: 0.17 µM
- GI50 [26]: 0.05 µM
- GI50 [27]: 7.27 µM
- GI50 [28]: 54.7 µM
- GI50 [29]: 0.04 µM
